From ChEMBL document CHEMBL5380838, “Novel Aryl Sulfonamide Derivatives as NLRP3 Inflammasome Inhibitors for the Potential Treatment of Cancer” (J Med Chem, 2023)
Calls of active or inactive are those of the source. The rule behind the calls is not given here.

Experiments:
[1] = target: NACHT, LRR and PYD domains-containing protein 3 (Mus musculus) (UniProt Q8R4B8); assay: Inhibition of NLRP3 inflammasome activation in LPS-treated mouse BMDM cells assessed as inhibition of Bz-ATP-stimulated IL-1beta release at 1 uM incubated for 30 mins followed by Bz-ATP stimulation for 30 mins by ELISA method; type: cell-based; conditions: time 60.0 min
How it was run: (§1)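 Mouse BMDMs, C57BL/6 bone marrow cells differentiated 7 days with M-CSF 10 ng/mL, seeded 5 × 10^5/well. Primed with LPS 1 µg/mL for 2 h, then compound 1 µM in serum-free medium for 30 min, then Bz-ATP 100 µM for 30 min. Supernatant IL-1β by ELISA in pg/mL and as percent inhibition. Mean ± SEM of three independent experiments in triplicate.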

[2] = target: NACHT, LRR and PYD domains-containing protein 3 (Mus musculus) (UniProt Q8R4B8); assay: Inhibition of NLRP3 inflammasome activation in LPS-treated mouse BMDM cells assessed as Bz-ATP-stimulated IL-1beta level at 1 uM incubated for 30 mins followed by Bz-ATP stimulation for 30 mins by ELISA method; type: cell-based; conditions: time 60.0 min; how it was run: as §1
B16-F10 [3] = assay: Antitumor activity against cytosolic luciferase-transfected mouse B16-F10 cells xenografted in C57BL/6 mouse assessed as tumor reduction at 25 mg/kg, ip administered thrice weekly measured after 14 days by bioluminescence assay; type: functional, organism-based; conditions: time 14.0 day
How it was run: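 Female C57BL/6 mice aged 6–8 weeks inoculated subcutaneously with 1 × 10^6 B16-F10 cells stably expressing cytosolic luciferase. From day 5, IP dosing of 25 mg/kg thrice weekly, DMSO for controls, five mice per group. Imaging after IP D-luciferin 150 mg/kg under 2.5% isoflurane, read after 15 min. Caliper volume = π/6 × a × b². Tumors excised day 14.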

Mus musculus [4] = assay: Antiinflammatory activity in LPS-induced C57BL/6 mouse assessed as reduction in IL-1beta production in plasma at 25 mg/kg, ip pretreated for 30 mins followed by LPS induction measured after 4 hrs by ELISA method; type: functional, organism-based; conditions: time 4.5 hrs
How it was run: (§2)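 C57BL/6 mice given inhibitor 25 mg/kg IP (vehicle DMSO) 30 min before IP LPS 1 mg/kg; after 4 h, peritoneal exudate and blood collected, plasma from centrifugation 1000g 15 min 4 °C; IL-1β measured by ELISA; mean ± SEM of three independent experiments.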

B16-F10 [5] = assay: Antiproliferative activity against LPS-treated mouse B16-F10 cells co-cultured with mouse peritoneal macrophages assessed as decrease in cell growth at 1 uM incubated for 30 mins followed by ATP stimulation for 1 hr measured after 48 hrs by cell counting method; type: functional, cell-based; conditions: time 49.5 hrs
How it was run: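 Transwell co-culture (0.4 µm pores), 48 h: peritoneal macrophages from C57BL/6 mice (2 × 10^5, lower well) primed with LPS 1 µg/mL 2 h, then DMSO or compound 1 µM 30 min, then ATP 1 h; B16-F10 cells (2 × 10^3) in upper insert; tumor cells removed after 48 h and counted by image-based cytometer.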

[6] = Metabolic stability in human liver microsomes assessed as half life measured per mg protein at 1 uM measured upto 60 mins by LC-MS/MS analysis; type: ADME, Microsome
How it was run: (§3)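 Pooled human or CD-1 male mouse liver microsomes at 0.5 mg/mL with test compound 1 µM in 50 mM phosphate pH 7.4 and 3 mM MgCl2, preincubated 10 min at 37 °C. Percent parent remaining vs 0 min measured by LC-MS/MS. Cli = k/microsomal conc. × 1000; mean ± SD, n = 2.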

BMDM [7] = assay: Effect on NLRC4 inflammasome activation in LPS-treated mouse BMDM cells assessed as IL-1beta release at 1 uM incubated for 30 mins followed by Salmonella typhimurium flagellin stimulation for 2 hrs by ELISA method; type: functional, cell-based; conditions: time 150.0 min
How it was run: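 BMDMs primed with LPS 100 ng/mL for 3 h, then compound 1 µM in serum-free medium for 30 min, then flagellin 100 ng/mL for 2 h; supernatant mouse IL-1β by ELISA.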

THP-1 [8] = assay: Suppression of pro-IL-1beta expression in LPS-treated human THP-1 cells at 1 to 1000 nM incubated for 30 mins followed by ATP stimulation for 1 hr […]; type: functional, cell-based; conditions: dose 1-1000 nM, time 90.0 min
B16-F10 [9] = assay: Effect on NLRP3 expression in cytosolic luciferase-transfected mouse B16-F10 cells xenografted in C57BL/6 mouse at 25 mg/kg, ip administered thrice weekly measured after 14 days by Western blot analysis; type: functional, organism-based; conditions: time 14.0 day
How it was run: (§4)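 Tumors from luciferase-expressing B16-F10 grafts in C57BL/6 mice, dosed IP at 25 mg/kg thrice weekly (DMSO controls), were excised at endpoint and homogenized in sucrose/HEPES/IGEPAL lysis buffer. Lysates were western blotted and bands expressed as fold ratio over β-actin (n = 5).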

THP-1 [10] = assay: Suppression of caspase-1 expression in LPS-treated human THP-1 cells at 1 to 1000 nM incubated for 30 mins followed by ATP stimulation for 1 hr by […]; type: functional, cell-based; conditions: dose 1-1000 nM, time 90.0 min
How it was run: (§5)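 PMA-differentiated THP-1 cells (1 × 10^6/well) primed with LPS 1 µg/mL for 3 h, then DMSO or compound in serum-free medium for 30 min, then 5 mM ATP for 1 h. RIPA lysates (20 µg) and concentrated supernatants run on SDS-PAGE and western blotted for NLRP3, ASC, caspase-1 and IL-1β, normalized to GAPDH; three independent experiments.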

[11] = Metabolic stability in mouse liver microsomes assessed as half life measured per mg protein at 1 uM measured upto 60 mins by LC-MS/MS analysis; type: ADME, Microsome; how it was run: as §3
[12] = Metabolic stability in mouse liver microsomes assessed as intrinsic clearance measured per mg protein at 1 uM measured upto 60 mins by LC-MS/MS analysis; type: ADME, Microsome; conditions: read-out: CLH; how it was run: as §3
Mus musculus [13] = assay: Antiinflammatory activity in LPS-induced C57BL/6 mouse assessed as reduction in IL-1beta production in peritoneal exudate at 25 mg/kg, ip pretreated for 30 mins followed by LPS induction measured after 4 hrs by ELISA method; type: functional, organism-based; conditions: time 4.5 hrs; how it was run: as §2
[14] = Metabolic stability in human liver microsomes assessed as intrinsic clearance measured per mg protein at 1 uM measured upto 60 mins by LC-MS/MS analysis; type: ADME, Microsome; conditions: read-out: CLH; how it was run: as §3
B16-F10 [15] = assay: Effect on cleaved caspase-1 expression in cytosolic luciferase-transfected mouse B16-F10 cells xenografted in C57BL/6 mouse at 25 mg/kg, ip administered thrice weekly measured after 14 days by Western blot analysis; type: functional, organism-based; conditions: time 14.0 day; how it was run: as §4
THP-1 [16] = assay: Suppression of IL-1beta processing in LPS-treated human THP-1 cells at 1 to 1000 nM incubated for 30 mins followed by ATP stimulation for 1 hr by ELISA method; type: functional, cell-based; conditions: dose 1-1000 nM, time 90.0 min
THP-1 [17] = assay: Cytotoxicity against human THP-1 cells assessed as reduction in cell viability at 1 uM measured after 48 hrs by RealTime-Glo MT assay; type: toxicity, cell-based; conditions: thp-1, 48 h
How it was run: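 THP-1 cells (10 × 10^4/well) treated with inhibitors at 1 µM and kept 48 h; RealTime-Glo reagent added, luminescence read every 12 h as a proxy for metabolically active cells; means of RLU ± SEM.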

THP-1 [18] = assay: Suppression of caspase-1 p10 expression in LPS-treated human THP-1 cells at 1 to 1000 nM incubated for 30 mins followed by ATP stimulation for 1 hr […]; type: functional, cell-based; conditions: dose 1-1000 nM, time 90.0 min
THP-1 [19] = assay: Suppression of ASC expression in LPS-treated human THP-1 cells at 1 to 1000 nM incubated for 30 mins followed by ATP stimulation for 1 hr […]; type: functional, cell-based; conditions: dose 1-1000 nM, time 90.0 min; how it was run: as §5
B16-F10 [20] = assay: Effect on total caspase-1 expression in cytosolic luciferase-transfected mouse B16-F10 cells xenografted in C57BL/6 mouse at 25 mg/kg, ip administered thrice weekly measured after 14 days by Western blot analysis; type: functional, organism-based; conditions: time 14.0 day; how it was run: as §4
B16-F10 [21] = assay: Antiproliferative activity against cytosolic luciferase-transfected mouse B16-F10 cells xenografted in C57BL/6 mouse assessed as effect on cell growth at 25 mg/kg, ip administered thrice weekly measured after 5 days; type: functional, organism-based; conditions: time 5.0 day
BMDM [22] = assay: Effect on ASC level in LPS-treated mouse BMDM cells at 1 uM incubated for 30 mins followed by ATP stimulation for 1 hr by Hoechst staining based microscopy; type: functional, cell-based; conditions: time 90.0 min
How it was run: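 BMDMs primed with LPS 1 µg/mL for 2 h, given DMSO or compound 1 µM for 30 min, then 5 mM ATP for 1 h. Cells fixed in 4% PFA, permeabilized with 0.1% Triton X-100, stained with anti-ASC overnight at 4 °C plus fluorescent secondary, nuclei Hoechst 1 µM; confocal imaging with 63× oil objective.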

THP-1 [23] = assay: Suppression of NLRP3 expression in LPS-treated human THP-1 cells at 1 to 1000 nM incubated for 30 mins followed by ATP stimulation for 1 hr […]; type: functional, cell-based; conditions: dose 1-1000 nM, time 90.0 min
BMDM [24] = assay: Effect on NLRP3-ASC interaction in LPS-treated mouse BMDM cells at 1 uM incubated for 30 mins followed by ATP stimulation for 1 hr by co-immunoprecipitation based Western blot analysis; type: functional, cell-based; conditions: time 90.0 min
How it was run: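 BMDMs (1 × 10^7) primed with LPS 2 h, treated 1 µM compound 30 min, then ATP 1 h; lysed in HEPES/NaCl/glycerol/EDTA/0.5% Triton buffer with protease/phosphatase inhibitors; NLRP3–ASC co-immunoprecipitation, bait eluted in Laemmli buffer, western blot; representative of three independent experiments.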

B16-F10 [25] = assay: Effect on ASC expression in cytosolic luciferase-transfected mouse B16-F10 cells xenografted in C57BL/6 mouse at 25 mg/kg, ip administered thrice weekly measured after 14 days by Western blot analysis; type: functional, organism-based; conditions: time 14.0 day; how it was run: as §4
BMDM [26] = assay: Effect on AIM2 inflammasome activation in LPS-treated mouse BMDM cells assessed as IL-1beta release at 1 uM incubated for 30 mins followed by Poly (dA:dT) stimulation for 4 hrs by ELISA method; type: functional, cell-based; conditions: time 270.0 min
How it was run: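 BMDMs primed with LPS 100 ng/mL for 3 h, then compound 1 µM in serum-free medium for 30 min, then poly(dA:dT) 1 µg/mL transfected with lipofectamine 2000 for 4 h; supernatant mouse IL-1β by ELISA.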

B16-F10 [27] = assay: Effect on pro-IL-1beta expression in cytosolic luciferase-transfected mouse B16-F10 cells xenografted in C57BL/6 mouse at 25 mg/kg, ip administered thrice weekly measured after 14 days by Western blot analysis; type: functional, organism-based; conditions: time 14.0 day; how it was run: as §4

NACHT, LRR and PYD domains-containing protein 3 (Mus musculus), sequence (Q8R4B8 whole entry, the tested form may be a part): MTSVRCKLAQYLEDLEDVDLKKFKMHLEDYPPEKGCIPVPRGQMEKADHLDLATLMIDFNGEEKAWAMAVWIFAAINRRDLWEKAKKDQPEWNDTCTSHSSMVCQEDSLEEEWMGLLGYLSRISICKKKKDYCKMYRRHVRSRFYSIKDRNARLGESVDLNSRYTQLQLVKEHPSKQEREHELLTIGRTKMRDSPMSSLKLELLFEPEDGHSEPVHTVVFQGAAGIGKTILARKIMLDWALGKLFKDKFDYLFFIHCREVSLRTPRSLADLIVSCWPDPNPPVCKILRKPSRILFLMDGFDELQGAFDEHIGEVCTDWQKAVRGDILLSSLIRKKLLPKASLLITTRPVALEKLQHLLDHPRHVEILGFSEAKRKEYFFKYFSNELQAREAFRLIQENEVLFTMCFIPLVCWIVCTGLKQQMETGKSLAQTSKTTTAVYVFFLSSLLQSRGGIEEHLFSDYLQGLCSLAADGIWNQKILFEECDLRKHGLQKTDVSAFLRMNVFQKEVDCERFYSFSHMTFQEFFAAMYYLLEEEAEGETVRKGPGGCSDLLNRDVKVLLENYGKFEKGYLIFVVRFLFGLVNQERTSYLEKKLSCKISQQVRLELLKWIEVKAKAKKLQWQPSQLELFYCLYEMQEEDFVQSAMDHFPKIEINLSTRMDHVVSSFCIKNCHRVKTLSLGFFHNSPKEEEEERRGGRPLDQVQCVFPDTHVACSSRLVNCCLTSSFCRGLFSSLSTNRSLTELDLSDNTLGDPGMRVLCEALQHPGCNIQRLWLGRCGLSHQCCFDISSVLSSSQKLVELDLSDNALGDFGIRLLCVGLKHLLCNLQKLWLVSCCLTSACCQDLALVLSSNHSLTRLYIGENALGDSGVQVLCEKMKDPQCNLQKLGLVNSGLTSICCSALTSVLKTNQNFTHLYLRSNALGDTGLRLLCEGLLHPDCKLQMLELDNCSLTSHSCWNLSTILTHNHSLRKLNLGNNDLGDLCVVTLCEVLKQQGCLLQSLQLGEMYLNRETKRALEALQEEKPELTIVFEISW

| Structure (SMILES) | inhibition [1] | Activity [2] | Activity (B16-F10 [3]) | Activity (Mus musculus [4]) | Activity (B16-F10 [5]) | half-life at 1 µM [6] | Activity (BMDM [7]) | Activity (THP-1 [8]) | Activity (B16-F10 [9]) | Activity (THP-1 [10]) | half-life at 1 µM [11] | microsomal CLint at 1 µM [12] | Activity (Mus musculus [13]) | microsomal CLint at 1 µM [14] | Activity (B16-F10 [15]) | Activity (THP-1 [16]) | Activity (THP-1 [17]) | Activity (THP-1 [18]) | Activity (THP-1 [19]) | Activity (B16-F10 [20]) | further results |
| --- | --- | --- | --- | --- | --- | --- | --- | --- | --- | --- | --- | --- | --- | --- | --- | --- | --- | --- | --- | --- | --- |
| O=C(CNS(=O)(=O)c1ccc([N+](=O)[O-])cc1)Nc1c2c(cc3c1CCC3)CCC2 | inactive | 344 pg/mL |  |  |  |  |  |  |  |  |  |  |  |  |  |  |  |  |  |  |  |
| C[C@H](NS(=O)(=O)c1ccc([N+](=O)[O-])cc1)C(=O)Nc1c2c(cc3c1CCC3)CCC2 | inactive | 349 pg/mL |  |  |  |  |  |  |  |  |  |  |  |  |  |  |  |  |  |  |  |
| Nc1ccc(S(=O)(=O)NCC(=O)Nc2c3c(cc4c2CCC4)CCC3)cc1 | inactive | 348 pg/mL |  |  |  |  |  |  |  |  |  |  |  |  |  |  |  |  |  |  |  |
| Nc1ccc(S(=O)(=O)N2Cc3ccccc3C[C@H]2C(=O)Nc2c3c(cc4c2CCC4)CCC3)cc1 |  |  | Active | Active | Active | 48.3 min | inactive | inactive | inactive | inactive | 5.1 min | 270 µL/min/mg | Active | 28.7 µL/min/mg | inactive | Active | Non-Toxic | Active | inactive | inactive | Activity (B16-F10 [21]): inactive; Activity (BMDM [22]): inactive; Activity (THP-1 [23]): inactive; Activity (BMDM [24]): inactive; Activity (B16-F10 [25]): inactive; Activity (BMDM [26]): inactive; Activity (B16-F10 [27]): inactive |
| Nc1ccc(S(=O)(=O)N[C@@H](Cc2ccc(O)cc2)C(=O)Nc2c3c(cc4c2CCC4)CCC3)cc1 |  |  | Active | Active | Active | 46.2 min | inactive | inactive | inactive | inactive | 11.2 min | 124 µL/min/mg | Active | 31.9 µL/min/mg | inactive | Active | Non-Toxic | Active | inactive | inactive | Activity (B16-F10 [21]): inactive; Activity (BMDM [22]): inactive; Activity (THP-1 [23]): inactive; Activity (BMDM [24]): inactive; Activity (B16-F10 [25]): inactive; Activity (BMDM [26]): inactive; Activity (B16-F10 [27]): inactive |
